Data: paper PMC10824272 (Biomedicine & pharmacotherapy = Biomedecine & …, 2023)
“And” between values parts separate entries of the source, which are not always exact repeats. Equal entries are not always repeated.

Legend:
[1] = Solubility in aqueous buffers; assay type: physicochemical; settings: dissolved in DMSO to 135 μM for MST
[2] = Drug toxicity in xenograft mice; assay type: in vivo
In short: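 Body weight recorded during treatment. BUN determined colorimetrically in plasma and kidney tissue lysate by kit protocol. Mice sacrificed at day 25; AST activity measured in plasma and liver homogenate, followed up to 60 min at regular intervals. n=5 mice/group, means ± SEM.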

[3] = tested on: trypsinized human claudin-1; assay: Microscale thermophoresis; assay type: binding; settings: 25 °C, at concentrations shown to bind wild-type claudin-1
In short: (§1)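 Microscale thermophoresis at 25 °C with 1 μM Cy3-labeled, detergent-purified claudin (human claudin-19, mouse claudin-4 or trypsinized human claudin-1) in HEPES pH 7.4/100 mM NaCl buffer. Test compound dissolved in DMSO and titrated from 135 μM to 4.1 nM. Affinity derived from duplicate acquisitions.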

[4] = tested on: normal IEC-6 cells; assay: Cell viability; assay type: cell-based; settings: 72 hours
In short: (§2)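 Cells maintained in RPMI plus 10% FBS. Viability read with PrestoBlue reagent per kit protocol after 72 h exposure to test compound.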

[5] = tested on: SW620 cells; assay: Transwell matrigel invasion assay; assay type: cell-based, human; settings: PDS-0330 25μM; P < 0.0001 vs control and 20A
[6] = Tissue bio-distribution in mice; assay type: in vivo; settings: mouse, 5 mg/kg
[7] = tested on: claudin-1 overexpressed PDX tumor; assay: Chemo-resistant patient-derived xenograft; assay type: in vivo, athymic nude mice
In short: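 Chemo-resistant PDX tumor fragments (~2mm3) implanted subcutaneously in 6-week-old athymic nude mice. Once tumors were palpable, dosed once weekly for four weeks (n=5 mice/group), vehicle controls included. Caliper volume from […], tracked over time. Tumor sections stained by IHC for Ki67 and cleaved PARP.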

[8] = tested on: SW620 cells; assay: Cell viability; assay type: cell-based, human
In short: (§3)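 Claudin-1-overexpressing SW480cld1 and SW620 cells grown in RPMI with 10% FBS and exposed for 72 hours to a range of test compound concentrations. Viability measured by PrestoBlue reagent. EC50 calculated from the concentration–viability data.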

[9] = Plasma pharmacokinetics in mice; assay type: in vivo; settings: for AUC(0-t) / CL/F / Cmax / Tmax / Vd/F / half-life / AUC(0-inf): both, mouse, plasma, 5 mg/kg; for AUC(0-inf): AUC0−∞, mice
In short: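 I-6 given as a single 1 mg/kg intravenous dose to C57BL6 mice (n=5), with serial blood sampling. PDS-0330 given at 5 mg/kg by oral gavage or IP, with ~100 μl blood drawn from the maxillary vein at 5, 15, 30 min and 1, 2, 4, 6, 8, 24 h. Plasma levels in ng/ml; non-compartmental parameters.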

[10] = biological target: T1, mouse claudin-4 (Mus musculus, UniProt O35054); assay: Microscale thermophoresis; assay type: binding; settings: 25 °C, duplicate acquisitions
T1 sequence (O35054 1-210): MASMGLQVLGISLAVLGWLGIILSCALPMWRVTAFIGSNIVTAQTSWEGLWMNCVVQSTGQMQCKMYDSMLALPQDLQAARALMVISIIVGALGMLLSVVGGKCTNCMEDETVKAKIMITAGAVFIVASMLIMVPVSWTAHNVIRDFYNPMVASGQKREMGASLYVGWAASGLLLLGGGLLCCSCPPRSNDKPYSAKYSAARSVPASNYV
In short: as §1

[11] = biological target: T2, claudin-1/Src association (Homo sapiens, UniProt O95832); assay: Claudin-1 immunoprecipitation / Src immunoblot in SW620 cells; assay type: cell-based; settings: 12.5μM and 25μM
T2 sequence (O95832 1-211): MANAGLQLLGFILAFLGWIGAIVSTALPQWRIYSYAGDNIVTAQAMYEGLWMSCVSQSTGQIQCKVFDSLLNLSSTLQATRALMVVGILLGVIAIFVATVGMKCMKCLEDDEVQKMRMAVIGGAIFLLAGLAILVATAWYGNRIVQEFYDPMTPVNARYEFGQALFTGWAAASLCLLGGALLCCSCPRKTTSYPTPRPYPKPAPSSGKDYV

[12] = tested on: SW480^cld1, SW620 and HCT116 cells; assay: Screening of I-6 analogs by anoikis; assay type: cell-based, human; settings: Suppl Fig3
In short: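 Anoikis induced by plating cells on poly-HEMA-coated culture plates. Apoptosis quantified with a cell death detection ELISA. Parental lines were cultured in RPMI with 10% FBS. Claudin-1-overexpressing SW480 and claudin-1-knockdown SW620 derivatives were used.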

[13] = tested on: SW620 xenograft tumor; assay: Subcutaneous xenograft tumor study; assay type: in vivo, athymic nude mice
[14] = biological target: T3, human claudin-1 (Homo sapiens, UniProt O95832); assay: Microscale thermophoresis; assay type: binding
T3 sequence (O95832 1-211): T2 sequence (O95832 1-211)

[15] = tested on: HCT116 cells; assay: Cell viability; assay type: cell-based, human; settings: claudin-1 deficient HCT116 cells; 72 hours
In short: as §2

[16] = tested on: SW480^cld1 cells; assay: Cell viability; assay type: cell-based, human
In short: as §3

[17] = tested on: SW620 cells; assay: Anoikis-induced apoptosis assay; assay type: cell-based; settings: claudin-1 overexpressed SW620
[18] = PDS-0330 5mg/kg and 10mg/kg once/week for four weeks

Structure (SMILES): O=C(NC(=S)Nc1ccc(-c2nc3ccccc3o2)cc1)c1ccc2ccccc2c1 [PDS-0330, N-((4-(benzo[d]oxazol-2-yl)phenyl)carbamothioyl)-2-naphthamide]
- solubility in aqueous buffers [1]: limited solubility
- body weight among groups at the end of treatment ([2]; PDS-0330 5mg/Kg and 10mg/Kg, SW620 and SW480^cld1 implanted mice): no statistically significant differences
- urea nitrogen (BUN) level ([2]; kidney tissue and plasma of treated mice): not affected
- aspartate transaminase (AST) levels ([2]; plasma and liver homogenate, day 25): not affected
- binding to trypsinized and labeled claudin-1 [3]: no detectable binding
- effect on cell growth/survival [4]: no effect
- cell invasion [5]: significantly inhibited
- concentration at 2 h ([6]; both, liver, ip): 277 ng/g
- concentration at 8 h ([6]; both, liver, ip): 807 ng/g
- concentration at 2 h ([6]; both, liver, po): 17 ng/g
- concentration at 8 h ([6]; both, liver, po): 5.8 ng/g
- concentration at 24 h ([6]; both, liver, po): 10.5 ng/g
- concentration at 24 h ([6]; both, lungs, ip): 93.7 ng/g
- concentration at 24 h ([6]; both, lungs, po): 519 ng/g
- concentration at 24 h ([6]; liver, ip): 407 ng/g
- concentration at 2 h ([6]; lungs, ip): 338 ng/g
- concentration at 8 h ([6]; lungs, ip): 76.9 ng/g
- concentration at 2 h ([6]; lungs, po): 5 ng/g
- concentration at 8 h ([6]; lungs, po): 473 ng/g
- apoptosis in tumors (cleaved PARP, Bcl-xL, survivin) ([7]; PDS-0330 5mg/kg and 10mg/kg): increase in apoptosis
- proliferation in tumors (Ki67) ([7]; PDS-0330 5mg/kg and 10mg/kg): decreased proliferation
- mean tumor volume and tumor weight [7, 18]: significantly reduced
- primary tumor growth [7, 18]: reduced primary tumor growth in a statistically significant manner
- EC50 ([8]; Homo sapiens, SW-620, 72 h, read-out: EC50, cell viability): 9.3 µM
- CI index, % cell survival in combination with 5-FU ([8]; PDS-0330 with 5-FU (5μM)): < 1
- effect with oxaliplatin on cell survival ([8]; PDS-0330 with oxaliplatin (1μM)): synergistic effect
- mouse behavior or weight ([9]; 24 hours after a single PO and IP injection (5 mg/kg), data not shown): no change
- AUC(0-t) ([9]; ip): 422 ng·h/mL
- CL/F ([9]; ip): 245 mL/min/kg
- Cmax ([9]; ip): 59.3 ng/mL
- Tmax ([9]; ip): 2.8 h
- Vd/F ([9]; ip): 126 L/kg
- half-life ([9]; ip): 5.5 h
- AUC(0-inf) ([9]; ip, PDS-0330 IP 5mg/kg): 442 ng·h/mL
- AUC(0-t) ([9]; po): 53.4 ng·h/mL
- CL/F ([9]; po): 1190 mL/min/kg
- Cmax ([9]; po): 30.8 ng/mL
- Tmax ([9]; po): 0.4 h
- Vd/F ([9]; po): 1100 L/kg
- half-life ([9]; po): 14.5 h
- AUC(0-inf) ([9]; po, PDS-0330 PO 5mg/kg): 86 ng·h/mL
- Kd [10]: 92.1 µM and ≥ 100 µM
- association of Src with claudin-1 [11]: significantly interferes
- potency in inducing cell death among I-6 analogs [12]: most potent
- apoptosis in tumors (cleaved PARP, BclxL, survivin) ([13]; PDS-0330 5mg/Kg and 10mg/Kg): increase in apoptosis
- proliferation in tumors (Ki67) ([13]; PDS-0330 5mg/Kg and 10mg/Kg): reduced proliferation
- tumor volume and weight ([13]; PDS-0330 5mg/Kg and 10mg/Kg vs vehicle): significant reduction
- tumor volume, combination with 5-FU ([13]; PDS-0330 and 5-FU in combination vs either alone): substantial reduction
- Hill coefficient ([14]; 37°C): ~ 5 and 4.5
- Kd ([14]; binding affinity, 37°C, fit to Hill-Langmuir equation): 44.9 ± 5.6 µM
- Kd ([14]; equilibrium dissociation constant (Kd), Cy3-labeled human claudin-1, 25 °C, eight independent acquisitions): 22.9 ± 3 µM
- binding affinity to other claudin subtypes, fold lower than claudin-1 ([14]; human claudin-19 and mouse claudin-4 vs human claudin-1): ~ 4 fold
- effect on cell growth/survival [15]: no effect
- EC50 ([16]; Homo sapiens, 72 h, read-out: EC50, cell viability): 8.4 µM
- CI index, % cell survival in combination with 5-FU ([16]; PDS-0330 with 5-FU (5μM)): < 1
- resistance to anoikis [17]: dramatically reduced the resistance to anoikis
